The array DNA melting data of Ke et al. (doi:10.1101/2024.01.08.574731)

Assays:
[1] = folding enthalpy; higher = less favourable; fluorescence melt of hairpins on a sequencing array, two-state fit; conditions: sodium 0.088 M
Outline: (§1)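 Hairpins were imaged by Cy3 fluorescence on a sequenced MiSeq flow cell with annealed Cy3 and quencher oligos, in 50 mM Na-HEPES pH 8.0, 25 mM NaCl, in 2.5 °C steps up to 60 °C. Bootstrapped two-state fits of normalised signals gave melting temperature and folding enthalpy. Four replicates were combined by inverse variance, and fitted temperatures were raised by 9.35 °C to match UV melts.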

[2] = melting temperature; fluorescence melt of hairpins on a sequencing array, two-state fit, raised by 9.35 °C to match UV melts; conditions: sodium 0.088 M
Outline: as §1

| Sequence | folding enthalpy [1] | Tm [2] |
| --- | --- | --- |
| GCATAACGAAAGTTCTGC (((.(((....))).))) | -35.4 kcal/mol | 45.6 °C |
| GCATAAGCGAAAGCTTGC (((..(((....)))))) | -14.7 kcal/mol | 46.3 °C |
| GCATAAGGAAACTTGTGC (((.(((....))).))) | -25.8 kcal/mol | 45.1 °C |
| GCATACGAAAGTAGTTGC ((((((....)))..))) | -17.5 kcal/mol | 33.1 °C |
| GCATACGAAAGTATATGC ((((((....)))..))) | -24.7 kcal/mol | 41.9 °C |
| GCATACGAAAGTATGC ((((((....)))))) | -35.3 kcal/mol | 67.9 °C |
| GCATAGAAATATGC (((((....))))) | -21.9 kcal/mol | 43.3 °C |
| GCATAGCGAAAGCAAGGC ((.(.((....)).).)) | -14 kcal/mol | 37.9 °C |
| GCATAGCGAAAGCAGTGC (((..((....))..))) | -17 kcal/mol | 53.7 °C |
| GCATAGCGAAAGCGAGGC ((.(.((....)).).)) | -13.3 kcal/mol | 54.4 °C |
| GCATAGCGAAAGCTGAGC ((..(((....)))..)) | -15.7 kcal/mol | 46 °C |
| GCATAGGGAAACCTGTGC (((.(((....))).))) | -33.6 kcal/mol | 50.3 °C |
| GCATATCGAAAGATGTGC (((.(((....))).))) | -36.5 kcal/mol | 55.4 °C |
| GCATATCGAAAGATTGC (((.(((....)))))) | -25.9 kcal/mol | 46.6 °C |
| GCATCAACGAAAGTTTGC (((..(((....)))))) | -16.9 kcal/mol | 30.8 °C |
| GCATCAGGAAACTAATGC ((((.((....)).)))) | -22.6 kcal/mol | 31.5 °C |
| GCATCAGGAAACTGACGC ((.((((....)))).)) | -30 kcal/mol | 44.5 °C |
| GCATCATCGAAAGATTGC (((..(((....)))))) | -19.8 kcal/mol | 30.8 °C |
| GCATCCGAAAGGAAATGC ((((((....)))..))) | -25.3 kcal/mol | 46.1 °C |
| GCATCCGAAAGGAGCTGC ((((((....)))..))) | -19.2 kcal/mol | 50.6 °C |
| GCATCCGAAAGGAGTTGC ((((((....)))..))) | -15.4 kcal/mol | 37.9 °C |
| GCATCCGAAAGGATCTGC ((((((....)))..))) | -17.1 kcal/mol | 46.5 °C |
| GCATCCGGAAACGGATAC (.(((((....))))).) | -16.9 kcal/mol | 39.7 °C |

| Sequence | folding enthalpy [1] | Tm [2] |
| --- | --- | --- |
| GCATCGCGAAAGCATTGC (((..((....))..))) | -13.1 kcal/mol | 37.7 °C |
| GCATCGCGAAAGCCAAGC ((.(.((....)).).)) | -9.2 kcal/mol | 27.5 °C |
| GCATCGCGAAAGCCGTGC (((..((....))..))) | -19.3 kcal/mol | 45.1 °C |
| GCATCGCGAAAGCGTGGC ((..(((....)))..)) | -15.8 kcal/mol | 54.7 °C |
| GCATCGCGAAAGCTACGC ((.(.((....)).).)) | -8.55 kcal/mol | 32.8 °C |
| GCATCGGGAAACCAACGC ((.(.((....)).).)) | -17.7 kcal/mol | 28.3 °C |
| GCATCGGGAAACCGACGC ((.((((....)))).)) | -42.1 kcal/mol | 50.4 °C |
| GCATCGGGAAACTGATGC (((((.(....).))))) | -37.2 kcal/mol | 55.7 °C |
| GCATCTGCGAAAGCATGC (((..(((....)))))) | -14.4 kcal/mol | 39.8 °C |
| GCATCTGGAAACAGATGC (((((((....))))))) | -47.9 kcal/mol | 67.3 °C |
| GCATGAGCGAAAGCTTGC (((..(((....)))))) | -14.1 kcal/mol | 45.6 °C |
| GCATGATCGAAAGATTGC (((..(((....)))))) | -19.9 kcal/mol | 32.6 °C |
| GCATGCCCGAAAGGGTGC (((..(((....)))))) | -14.3 kcal/mol | 44.4 °C |
| GCATGCCGAAAGGCCTGC (((.(((....))).))) | -31.6 kcal/mol | 55.9 °C |
| GCATGCGAAAGCAATTGC ((((((....)))..))) | -19.5 kcal/mol | 44.1 °C |
| GCATGCGAAAGCACATGC ((((((....)))..))) | -19 kcal/mol | 51 °C |
| GCATGCGAAAGCACGTGC ((((((....)))..))) | -19.2 kcal/mol | 39.8 °C |
| GCATGCGAAAGCACTGC ((((((....))).))) | -22.3 kcal/mol | 51.3 °C |
| GCATGCGAAAGCACTTGC ((((((....)))..))) | -15.4 kcal/mol | 37.7 °C |
| GCATGCGAAAGCAGATGC ((((((....)))..))) | -24.6 kcal/mol | 51.4 °C |
| GCATGCGAAAGCAGGTGC ((((((....)))..))) | -23.2 kcal/mol | 51.1 °C |
| GCATGCGAAAGCAGTGC ((((((....))).))) | -27 kcal/mol | 54.6 °C |
| GCATGCGGAAACGCATAC (.(((((....))))).) | -9.77 kcal/mol | 44 °C |

| Sequence | folding enthalpy [1] | Tm [2] |
| --- | --- | --- |
| GCATGCTCGAAAGAGTGC (((..(((....)))))) | -15.8 kcal/mol | 34.3 °C |
| GCATGGACGAAAGTCTGC (((..(((....)))))) | -19.1 kcal/mol | 43 °C |
| GCATGGCGAAAGCCCTGC (((.(((....))).))) | -45.3 kcal/mol | 53 °C |
| GCATGGCGAAAGCGAAGC ((.(.((....)).).)) | -11.7 kcal/mol | 35.4 °C |
| GCATGGCGAAAGCGTTGC (((..((....))..))) | -21.5 kcal/mol | 48 °C |
| GCATGGCGAAAGCTAAGC ((.(.((....)).).)) | -12.6 kcal/mol | 38.4 °C |
| GCATGGCGAAAGCTACGC ((.(.((....)).).)) | -16.4 kcal/mol | 35 °C |
| GCATGGCGAAAGCTGTGC (((..((....))..))) | -31.6 kcal/mol | 59.9 °C |
| GCATGGGGAAACCCACGC ((.((((....)))).)) | -23.8 kcal/mol | 46.7 °C |
| GCATGGGGAAACCCGTGC (((.(((....))).))) | -47.5 kcal/mol | 58.7 °C |
| GCATGTCGAAAGACCTGC (((.(((....))).))) | -37.4 kcal/mol | 50.6 °C |
| GCATGTGGAAACACATGC (((((((....))))))) | -37.1 kcal/mol | 68.5 °C |
| GCATGTGGAAACACGTGC (((.(((....))).))) | -45.4 kcal/mol | 55.6 °C |
| GCATTAACGAAAGTTTGC (((..(((....)))))) | -16 kcal/mol | 33.6 °C |
| GCATTACCGAAAGGTTGC (((..(((....)))))) | -20.1 kcal/mol | 40 °C |
| GCATTAGGAAACTAGTGC (((.(((....))).))) | -28.6 kcal/mol | 40.9 °C |
| GCATTCCCGAAAGGGTGC (((..(((....)))))) | -20.9 kcal/mol | 43.5 °C |
| GCATTCGAAAGAAATGC ((((((....))).))) | -30.4 kcal/mol | 49 °C |
| GCATTCGAAAGAAGGTGC ((((((....)))..))) | -22.2 kcal/mol | 36.7 °C |
| GCATTCGAAAGAAGTGC ((((((....))).))) | -23.2 kcal/mol | 40.2 °C |
| GCATTCGCGAAAGCGTGC (((..(((....)))))) | -11.8 kcal/mol | 41.8 °C |
| GCATTGCGAAAGCAGTGC (((.(((....))).))) | -48.9 kcal/mol | 59.8 °C |
| GCATTGCGAAAGCTAAGC ((.(.((....)).).)) | -14.8 kcal/mol | 43.7 °C |

| Sequence | folding enthalpy [1] | Tm [2] |
| --- | --- | --- |
| GCATTGCGAAAGCTACGC ((.(.((....)).).)) | -14 kcal/mol | 39.1 °C |
| GCATTGCGAAAGCTGTGC (((..((....))..))) | -22.2 kcal/mol | 56 °C |
| GCATTGGCGAAAGCCTGC (((..(((....)))))) | -15.1 kcal/mol | 44.3 °C |
| GCATTGGGAAACCAACGC ((.((((....)))).)) | -29.4 kcal/mol | 42.2 °C |
| GCATTGGGAAACCAATAC (.(((((....))))).) | -18.4 kcal/mol | 32.9 °C |
| GCATTGGGAAACCGATGC ((((.((....)).)))) | -50.4 kcal/mol | 53.3 °C |
| GCATTGGGAAACTAGTGC (((.(.(....).).))) | -19.5 kcal/mol | 29.8 °C |
| GCATTGTCGAAAGACTGC (((..(((....)))))) | -22.8 kcal/mol | 37.2 °C |
| GCATTTACGAAAGTATGC (((..(((....)))))) | -22.2 kcal/mol | 38 °C |
| GCATTTCGAAAGAATTGC (((.(((....))).))) | -33.7 kcal/mol | 47.1 °C |
| GCATTTGGAAACAAATAC (.(((((....))))).) | -17.9 kcal/mol | 29.3 °C |
| GCCAAACCGAAAGGTGGC (((..(((....)))))) | -32 kcal/mol | 55.4 °C |
| GCCAAACGAAAGTTGGGC (((.(((....))).))) | -37.2 kcal/mol | 61.4 °C |
| GCCAAAGAAATTTGGC ((((((....)))))) | -34.6 kcal/mol | 54 °C |
| GCCAAAGGAAACCTTGGC (((((.(....).))))) | -29 kcal/mol | 48.1 °C |
| GCCAACGAAAGTTACGGC ((((((....)))..))) | -26.1 kcal/mol | 41.3 °C |
| GCCAACGAAAGTTAGGC ((((((....))).))) | -28.9 kcal/mol | 52.8 °C |
| GCCAACGAAAGTTCTGGC ((((((....)))..))) | -24.9 kcal/mol | 38 °C |
| GCCAACGAAAGTTGGGC ((((((....))).))) | -14.2 kcal/mol | 65.7 °C |
| GCCAACGAAAGTTTTGGC ((((((....)))..))) | -23.2 kcal/mol | 44.6 °C |
| GCCAACGGAAACACTGGC ((((..(....)..)))) | -14 kcal/mol | 29.1 °C |
| GCCAACGGAAACATTGGC (((((.(....).))))) | -31.9 kcal/mol | 44.1 °C |
